Data set [1] has as its system melanocytes. To be noted: 1 mM for 48 h; cited from earlier work.
Data set [2] concerns human melanocytes. To be noted: doses between 1.25 and 10 μM; cited from earlier work.
Data set [3] relates to tyrosinase. To be noted: treating hyperpigmentation disorders; cited from earlier work.
The test system of data set [4] is cultured human melanoma cells. As to conditions: cited from earlier work.
The subject of data set [5] is B16F10 cells. As to the kind of experiment: Anti-melanogenesis activity on B16F10 murine melanomas. To be noted: 20 μg/ml, 72 h. The data set is classed as cell-based. Put shortly:
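B16F10 murine melanoma cells (ATCC; DMEM with 10 % FBS) are seeded in 6-well plates and held 24 h in a CO₂ incubator, then exposed to test compound for 72 h. Cells are washed with 1xPBS, dissolved in 10 % NaOH at 60 °C for 1 h, and melanin is read at 450 nm. % anti-melanogenesis = 100 − (Mt/Mc × 100) versus untreated control. Triplicate, three independent experiments; mean ± SD.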

Consider six molecules from article PMC11315199 (Heliyon, 2024).

On to `O=C1O[C@H]([C@@H](O)CO)C([O-])=C1OP(=O)([O-])[O-].O=C1O[C@H]([C@@H](O)CO)C([O-])=C1OP(=O)([O-])[O-].[Mg+2].[Mg+2].[Mg+2]` [MAP, Magnesium ascorbyl phosphate], for which the “cytotoxic or cell growth inhibiting effects” value in data set [1] is “no noticeable cytotoxic or cell growth inhibiting effects”.
As to `COc1cc(/C=C/C(=O)CC(=O)/C=C/c2ccc(O)c(OC)c2)ccc1O` [CC, Curcumin], the melanocyte viability result in data set [2] was “without affecting melanocyte viability”.
For the molecule `OC[C@H]1O[C@@H](Oc2ccc(O)cc2)[C@H](O)[C@@H](O)[C@@H]1O` [arbutin], the pigmentation reduction in data set [3] is recorded as 43.5%.
Take `CC(=O)Cc1cc(=O)c2c(C)cc(O)c([C@@H]3O[C@H](CO)[C@@H](O)[C@H](O)[C@H]3O)c2o1` [aloesin]: in data set [3], the pigmentation reduction is reported as 34%.
For the molecule `OC[C@H]1O[C@H](Oc2ccc(O)cc2)[C@H](O)[C@@H](O)[C@@H]1O` [AA, Alpha arbutin], the “melanin content and tyrosinase activity” value in data set [4] (0.25–0.5 mM) was “decreased melanin content and tyrosinase activity in a dose-dependent manner”. The cell proliferation entry in data set [4] (0.25–1 mM) is on record as “no effect on cell proliferation”.
Regarding `O=c1cc(CO)occ1O` [kojic acid], the “% Anti-melanogenesis” value in data set [5] turned out to be 44.54 ± 2.47%.
